Reference: PubChem BioAssay
Records with an inconclusive call do not appear.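 The calls were made as follows, unless noted: active = viability at or below 27.92% in each of two runs, the all-compound median minus 4 SD; inconclusive = no clear call, values can overlap the other calls; inactive = the rest.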

Key:
[1] = S. cerevisiae growth inhibition in permissive medium (OD615), pilot counter-assay for S. cerevisiae lifespan shortening project, permissive growth control (AID 705;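 active = growth inhibition above 25% in both replicates, a cutoff set 3 SD above the mean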); conditions: OD615, 24 h, at 10 µM, hits give high values
Summary of the method: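 System: Engineered DeaD yeast | Buffer or medium: SC raffinose/galactose permissive medium | Doses: 10 µM single dose, 0.25% DMSO | Times: 24 h exposure, 30 °C | Measured by: OD615 turbidity read | Read-out: Yeast growth inhibition indicated by reduced 24 h OD615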

[2] = S. cerevisiae growth inhibition in restrictive medium, OD615, pilot screen, restrictive growth control, yeast lifespan reduction project (AID 706;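 active = growth inhibition above a set limit, 3 SD over mean compound inhibition, in both replicates, cut at about 43% in these data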;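 also: modified DeaD lifespan yeast strain shifted to restrictive glucose medium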); conditions: OD615, 48 h, at 10 µM, hits give high values
Summary of the method: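 Assay system: engineered S. cerevisiae DeaD strain; Buffer or medium: CSMM-D glucose medium; Dosing: 10 µM compound, 0.25% DMSO; Times: cell pre-growth 4 h, compound exposure 48 h, 30 °C; Detection: absorbance (optical density) measured at 615 nm.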

[3] = doxorubicin toxicity protection in MRP-1 cells – H69AR cells, CellTiter-Glo, duplicate, MRP-1 activator project, pilot screen (AID 807;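 active = viability increase at or above a cutoff of the median across tested compounds plus 3 SD, cut at about 8.5% in these data, passing the limit was not always enough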;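 also: compound pretreatment 18-22 h then 72 h combined with doxorubicin; 0% = doxorubicin alone and 100% = vehicle without doxorubicin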); conditions: H69AR viability with doxorubicin, CellTiter-Glo luminescence; at 10 µM; hits give high values
[4] = viability of HCT116 without oncogenic beta-catenin – human colon tumor cells, pilot screen (AID 823;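 active = cell viability at or below a set limit in both duplicate runs, the limit being the all-compound median minus 4 SD, cut at about 23% in these data, passing the limit was not always enough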;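 also: 0% = wells killed by 20 µM Hyamine and 100% = untreated DMSO cell wells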); conditions: HCT116 beta-catenin knockout viability, CellTiter-Glo, 60 h; at 10 µM; hits give low values
[5] = viability of PTEN-null HCT116 cells – cell-based, HCT116 clonal line, CellTiter-Glo, pilot screen (AID 824); conditions: HCT116 PTEN-deleted viability, 60 h, at 10 µM, hits give low values;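 also: 0% = 20 µM Hyamine control and 100% = vehicle cell control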
[6] = RAM pathway blockade in budding yeast – dse1pr::URA3 reporter, 5-FOA selection, pilot screen (AID 869;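 active = inhibition over a set limit, the all-compound mean plus 3 SD, in both replicate runs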;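 also: 0% = DMSO wells with no growth and 100% = 10 µM 1-NA-PP1 with full growth; RAM network block rescues cells from 5-FOA so hits raise OD615 growth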); conditions: S. cerevisiae dse1pr::URA3 5-FOA growth, OD615, 2 d; at 10 µM; hits give high values; strain carries analog-sensitive mutant Cbk1 kinase
[7] = RAM signaling pathway blockade in yeast – S. cerevisiae, Pdr1DBD-CYC8 efflux-inhibited sensitized strain, primary screen (AID 1298;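 active = RAM network inhibition above 8.4% in each of two replicates, 3 SD over the compound average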;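 also: 0% = DMSO untreated cells without growth and 100% = 10 µM 1-NA-PP1 full growth; higher means more yeast growth rescued from 5-FOA killing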); conditions: S. cerevisiae cbk1-as DSE1-URA3 strain, 5-FOA growth OD615, 2 d; at 50 µM; hits give high values

O=C(CC1Oc2ccccc2NC1=O)NC1CC1 (centres undefined)
inactive: growth inhibition [1] -1.45% | growth inhibition [2] -2.85% | viability increase [3] 0.91% | viability [4] 108% | viability [5] 93.5% | inhibition [6] 3.03% | RAM network inhibition [7] -0.05%

Cc1ccc(OCC(=O)n2nc(C)cc2C)c(Br)c1
inactive: growth inhibition [1] -17.8% | growth inhibition [2] -0.465% | viability increase [3] -2.35% | viability [4] 93.9% | viability [5] 94.3% | inhibition [6] 0.89% | RAM network inhibition [7] 0.1%

Cc1ccc2cc(CCNC(=O)C3CCCC3)c(=O)[nH]c2c1
inactive: growth inhibition [1] -7.07% | growth inhibition [2] -9.72% | viability increase [3] 1.09% | viability [4] 107% | viability [5] 98.2% | inhibition [6] 3.17% | RAM network inhibition [7] 4.58%

CC1CCc2nn(CC(=O)Nc3c(F)cc(F)cc3Br)cc2C1 (centres undefined)
inactive: growth inhibition [1] -5.22% | growth inhibition [2] -6.17% | viability increase [3] 2.17% | viability [4] 102% | viability [5] 90.3% | inhibition [6] 1.84% | RAM network inhibition [7] 1.57%

Cc1cc(C)cc(N(CC(=O)Nc2c(C)n(C)n(-c3ccccc3)c2=O)S(C)(=O)=O)c1
inactive: growth inhibition [1] -11.3% | growth inhibition [2] -11.2% | viability increase [3] -1.95% | viability [4] 96.2% | viability [5] 93.2% | inhibition [6] 0.71% | RAM network inhibition [7] 2.45%

Cc1cc(C)n(S(=O)(=O)c2ccc(Cl)c(Cl)c2Cl)n1
inactive: growth inhibition [1] -8.03% | growth inhibition [2] 4.29% | viability increase [3] -4.34% | viability [4] 86% | viability [5] 84.6% | inhibition [6] 1.17% | RAM network inhibition [7] 3.65%

CNc1oc(-c2ccccc2)nc1C#N
inactive: growth inhibition [1] 1.34% | growth inhibition [2] 21.3% | viability increase [3] 2.14% | viability [4] 101% | viability [5] 102% | inhibition [6] -0.58% | RAM network inhibition [7] 5.84%

CCC(=O)Nc1c(OC(=O)CC)ccc2c(C)cc(=O)oc12
inactive: growth inhibition [1] 5.45% | growth inhibition [2] 4.76% | viability increase [3] -2.02% | viability [4] 105% | viability [5] 88.7% | inhibition [6] 0.835% | RAM network inhibition [7] -0.83%

O=C(O)C1C2C=CC(C2)C1C(=O)NCc1ccc2c(c1)OCO2 (centres undefined)
inactive: growth inhibition [1] -3.23% | growth inhibition [2] -1.14% | viability increase [3] -1.9% | viability [4] 94.6% | viability [5] 90.6% | inhibition [6] 2.08% | RAM network inhibition [7] 2.65%

O=C1C2C3c4ccccc4C(c4ccccc43)C2C(=O)N1Cc1ccco1 (centres undefined)
inactive: growth inhibition [1] -2.21% | growth inhibition [2] 5.63% | viability increase [3] -3.21% | viability [4] 97% | viability [5] 93.4% | inhibition [6] 0% | RAM network inhibition [7] 4.51%

O=C1c2cccnc2C(=O)N1Cc1ccccc1
inactive: growth inhibition [1] -1.31% | growth inhibition [2] -3.01% | viability increase [3] -0.58% | viability [4] 101% | viability [5] 101% | inhibition [6] 0.015% | RAM network inhibition [7] 0.79%

CCN1CCn2c3c(c4cc(C)ccc42)CCCC31 (centres undefined)
inactive: growth inhibition [1] -4.94% | growth inhibition [2] -6.53% | viability increase [3] -2.11% | viability [4] 80.1% | viability [5] 74.9% | inhibition [6] 0.895% | RAM network inhibition [7] 0.21%

Cc1ccc(N2CC(c3nc4ccccc4[nH]3)CC2=O)c(C)c1 (centres undefined)
inactive: growth inhibition [1] -14.1% | growth inhibition [2] -17% | viability increase [3] 0.06% | viability [4] 107% | viability [5] 94.4% | inhibition [6] 1.45% | RAM network inhibition [7] 0.01%

CCOC(=O)C1=C(C)NC2=C(C(=O)CCC2)C1c1cc(OC)ccc1OC (centres undefined)
inactive: growth inhibition [1] -10.6% | growth inhibition [2] -12.8% | viability increase [3] -1.47% | viability [4] 94.1% | viability [5] 96.3% | inhibition [6] 1.73% | RAM network inhibition [7] 7.52%

O=C(COC(=O)c1ccco1)Nc1ccc(Br)cc1
inactive: growth inhibition [1] -15.4% | growth inhibition [2] -14.3% | viability increase [3] -1.81% | viability [4] 93.5% | viability [5] 99.3% | inhibition [6] 1.45% | RAM network inhibition [7] 2.21%

Cc1onc(-c2ccccc2)c1C(=O)Nc1sc2c(c1C#N)CCC2
inactive: growth inhibition [1] 3.88% | growth inhibition [2] 4.25% | viability increase [3] -4.93% | viability [4] 59.7% | viability [5] 54.3% | inhibition [6] 1.58% | RAM network inhibition [7] 0.09%

COc1ccc(NC(=O)c2cc3c(=O)n(C)c4ccccc4c3n2C)cc1OC
inactive: growth inhibition [1] -0.735% | growth inhibition [2] -6.07% | viability increase [3] -5.17% | viability [4] 93.8% | viability [5] 80.9% | inhibition [6] 2.05% | RAM network inhibition [7] 5.74%

Cn1c(=O)c2c(SCc3cccnc3)nc(CC(C)(C)C)nc2n(C)c1=O
inactive: growth inhibition [1] 0.2% | growth inhibition [2] -12% | viability increase [3] -6.27% | viability [4] 87.2% | viability [5] 80.9% | inhibition [6] 0.1% | RAM network inhibition [7] 3.24%

CCCCSc1nc2c(c(=O)n1CC)SC(C)C2 (centres undefined)
inactive: growth inhibition [1] -3.78% | growth inhibition [2] 5.58% | viability increase [3] -2.43% | viability [4] 87.3% | viability [5] 87.8% | inhibition [6] 0.125% | RAM network inhibition [7] 5.53%

O=c1cc(CO)oc(C(Nc2ccccn2)c2ccccc2F)c1O (centres undefined)
inactive: growth inhibition [1] -10.6% | growth inhibition [2] -4.86% | viability increase [3] -5.64% | viability [4] 106% | viability [5] 93.3% | inhibition [6] 0.95% | RAM network inhibition [7] 2.91%

CCc1ccc(S(=O)(=O)NCc2cn3c(C)csc3n2)s1
inactive: growth inhibition [1] 0.075% | growth inhibition [2] 5.25% | viability increase [3] -2.89% | viability [4] 102% | viability [5] 94.1% | inhibition [6] 0.37% | RAM network inhibition [7] 2.22%

CCOC(=O)c1cc(NC(=O)NCc2ccco2)c(C)nc1C
inactive: growth inhibition [1] -7.98% | growth inhibition [2] -25.8% | viability increase [3] -3.46% | viability [4] 105% | viability [5] 99.3% | inhibition [6] 1.57% | RAM network inhibition [7] 4.38%

Cn1c(=O)c2c(nc(SCCN3CCOCC3)n2Cc2ccccc2Cl)n(C)c1=O
inactive: growth inhibition [1] -14.9% | growth inhibition [2] 1.19% | viability increase [3] -5.35% | viability [4] 91.8% | viability [5] 94.9% | inhibition [6] 0.27% | RAM network inhibition [7] 5%

COc1cccc(C2CC(=O)N3CN(c4cccc(Cl)c4C)CSC3=C2C#N)c1OC (centres undefined)
inactive: growth inhibition [1] 5.33% | growth inhibition [2] 19.4% | viability increase [3] -4.11% | viability [4] 73.2% | viability [5] 63.9% | inhibition [6] 3.38% | RAM network inhibition [7] 7.39%

CCn1c2ccccc2c2cc(NC(=O)C3CCN(S(=O)(=O)c4cccs4)CC3)ccc21
inactive: growth inhibition [1] -8.9% | growth inhibition [2] -16.2% | viability increase [3] -5.99% | viability [4] 59.3% | viability [5] 66.2% | inhibition [6] 0.19% | RAM network inhibition [7] 4.66%

O=c1oc2ccccc2n1CCCOc1ccccc1
inactive: growth inhibition [1] 1.24% | growth inhibition [2] -1.04% | viability increase [3] 1.28% | viability [4] 98.1% | viability [5] 96.5% | inhibition [6] 2.02% | RAM network inhibition [7] 1.62%

CC(=O)Oc1ccc(C(=O)Nc2nccs2)cc1
inactive: growth inhibition [1] -7.33% | growth inhibition [2] -14.7% | viability increase [3] -4.75% | viability [4] 88.2% | viability [5] 80.3% | inhibition [6] 3.5% | RAM network inhibition [7] 0.1%
